Results taken from ChEMBL document CHEMBL4334471, “Discovery of 1,8-disubstituted-[1,2,3]triazolo[4,5-c]quinoline derivatives as a new class of Hippo signaling pathway inhibitors” (Bioorg Med Chem Lett, 2019).

Experiments:
[1] = target: Tyrosine-protein kinase Fes/Fps (Homo sapiens) (UniProt P07332); test: Inhibition of recombinant human FES (2 to end residues) assessed as residual activity at 10 uM using poly(Glu, Tyr) 4:1 as substrate at 40 mins in presence of [gamma-33ATP] by scintillation counting based radiometry assay relative to control
Sequence of Tyrosine-protein kinase Fes/Fps (Homo sapiens) (P07332 whole entry, the tested form may be a part): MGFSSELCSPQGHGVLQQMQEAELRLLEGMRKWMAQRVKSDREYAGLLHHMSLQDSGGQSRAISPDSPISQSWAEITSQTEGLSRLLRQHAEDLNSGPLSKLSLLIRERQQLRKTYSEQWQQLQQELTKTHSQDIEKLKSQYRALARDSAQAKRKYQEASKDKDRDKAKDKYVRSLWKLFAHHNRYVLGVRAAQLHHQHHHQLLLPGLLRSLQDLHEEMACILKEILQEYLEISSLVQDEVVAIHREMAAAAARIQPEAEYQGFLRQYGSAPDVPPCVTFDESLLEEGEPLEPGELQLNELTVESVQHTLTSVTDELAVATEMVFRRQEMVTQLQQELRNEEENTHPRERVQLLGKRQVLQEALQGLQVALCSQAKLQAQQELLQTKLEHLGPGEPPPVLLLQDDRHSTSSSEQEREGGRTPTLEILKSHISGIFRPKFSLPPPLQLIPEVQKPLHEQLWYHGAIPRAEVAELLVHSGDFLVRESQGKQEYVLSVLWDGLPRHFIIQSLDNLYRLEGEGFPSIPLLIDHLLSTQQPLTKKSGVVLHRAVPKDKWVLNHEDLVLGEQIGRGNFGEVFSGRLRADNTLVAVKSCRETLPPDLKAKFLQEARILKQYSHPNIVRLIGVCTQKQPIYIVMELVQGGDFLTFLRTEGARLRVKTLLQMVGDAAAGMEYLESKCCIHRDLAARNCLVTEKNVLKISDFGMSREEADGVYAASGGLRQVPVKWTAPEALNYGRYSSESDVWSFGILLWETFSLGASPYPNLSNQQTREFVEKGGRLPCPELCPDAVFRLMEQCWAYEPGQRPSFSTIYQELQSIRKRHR

[2] = target: CDK4/Cyclin D3 (Homo sapiens) (UniProt P11802+P30281); test: Inhibition of recombinant full length human CDK4/CyclinD3 assessed as residual activity at 10 uM using Rb fragment as substrate incubated for 40 mins in presence of [gamma-33ATP] by scintillation counting based radiometry assay relative to control; type: protein-complex assay
[3] = target: Serine/threonine-protein kinase SIK2 (Homo sapiens) (UniProt Q9H0K1); test: Inhibition of recombinant human SIK2 (1 to 276 residues) assessed as residual activity at 10 uM using KKKVSRSGLYRSPSMPENLNRPR as substrate incubated for 40 mins in presence of [gamma33P]ATP by scintillation counting based radiometry assay relative to control
Sequence of Serine/threonine-protein kinase SIK2 (Homo sapiens) (Q9H0K1 whole entry, looked up, the tested form may be a part): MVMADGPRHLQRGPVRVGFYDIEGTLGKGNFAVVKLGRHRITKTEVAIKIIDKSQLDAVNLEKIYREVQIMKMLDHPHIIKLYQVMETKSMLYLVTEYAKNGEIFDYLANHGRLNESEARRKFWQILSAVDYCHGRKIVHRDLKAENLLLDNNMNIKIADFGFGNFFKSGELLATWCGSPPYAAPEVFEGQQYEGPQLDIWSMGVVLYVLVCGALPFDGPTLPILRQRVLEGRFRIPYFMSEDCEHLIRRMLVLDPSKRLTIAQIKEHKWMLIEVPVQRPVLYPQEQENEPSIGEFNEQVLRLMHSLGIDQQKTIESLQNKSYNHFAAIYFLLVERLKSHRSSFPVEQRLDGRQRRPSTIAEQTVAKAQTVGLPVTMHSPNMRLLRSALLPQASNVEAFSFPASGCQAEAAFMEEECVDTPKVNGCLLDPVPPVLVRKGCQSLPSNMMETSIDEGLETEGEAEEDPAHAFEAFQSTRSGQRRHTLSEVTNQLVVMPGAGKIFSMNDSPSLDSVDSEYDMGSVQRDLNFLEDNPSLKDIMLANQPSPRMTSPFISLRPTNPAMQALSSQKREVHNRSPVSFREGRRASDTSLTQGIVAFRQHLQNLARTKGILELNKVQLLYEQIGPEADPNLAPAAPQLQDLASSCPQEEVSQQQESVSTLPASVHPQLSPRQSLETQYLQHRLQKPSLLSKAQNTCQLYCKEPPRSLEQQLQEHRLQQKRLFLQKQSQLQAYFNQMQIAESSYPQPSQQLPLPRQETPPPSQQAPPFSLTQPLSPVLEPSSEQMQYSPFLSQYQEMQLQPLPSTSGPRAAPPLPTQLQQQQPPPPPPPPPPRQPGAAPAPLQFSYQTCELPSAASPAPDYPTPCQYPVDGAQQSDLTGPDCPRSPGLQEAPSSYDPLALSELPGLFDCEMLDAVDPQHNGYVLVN

[4] = target: Tyrosine-protein kinase receptor TYRO3 (Homo sapiens) (UniProt Q06418); test: Inhibition of recombinant human RSE (451 to end residues) assessed as residual activity at 10 uM using KVEKIGEGTYGVVYK as substrate incubated for 40 mins in presence of [gamma33P]ATP by scintillation counting based radiometry assay relative to control
[5] = target: SRSF protein kinase 2 (Homo sapiens) (UniProt P78362); test: Inhibition of recombinant human SRPK2 (46 to end residues) assessed as residual activity at 10 uM using RSRSRSRSRSRSRSR as substrate incubated for 40 mins in presence of [gamma33P]ATP by scintillation counting based radiometry assay relative to control
[6] = target: Tyrosine-protein kinase HCK (Homo sapiens) (UniProt P08631); test: Inhibition of human HCK (230 to 497 residues) assessed as residual activity at 10 uM using Cdc2 peptide as substrate after 40 mins by [gamma-33ATP] radiometric assay relative to control
A549 = test: Inhibition of hippo signalling protein in human A549 cells assessed as increase in CTGF mRNA expression level incubated for 24 hrs by qRT-PCR analysis; type: cell-based
Method in brief: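 A549-CTGF cells were exposed to compound or 0.1% DMSO for 24 h before total RNA extraction. Endogenous CTGF mRNA was quantified by real-time PCR. Data were mean ± SEM (n=4) and compared by Student's t-test.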

[7] = target: Tyrosine-protein kinase ABL2 (Homo sapiens) (UniProt P42684); test: Inhibition of human Arg (38 to end residues) assessed as residual activity at 10 uM using EAIYAAPFAKKK as substrate incubated for 40 mins in presence of [gamma-33ATP] by scintillation counting based radiometry assay relative to control
[8] = system: Tyrosine-protein kinase ABL1 (Homo sapiens), P00519 [Y253F]; test: Inhibition of human ABL1 Y253F mutant (27 to end residues) assessed as residual activity at 10 uM using EAIYAAPFAKKK as substrate incubated for 40 mins in presence of [gamma-33ATP] by scintillation counting based radiometry assay relative to control
[9] = target: TGF-beta receptor type-2 (Homo sapiens) (UniProt P37173); test: Inhibition of recombinant human TGFBR2 (188 to end residues) assessed as residual activity at 10 uM using myelin basic protein as substrate incubated for 120 mins in presence of [gamma33P]ATP by scintillation counting based radiometry assay relative to control
[10] = target: Serine/threonine-protein kinase MARK2 (Homo sapiens) (UniProt Q7KZI7); test: Inhibition of recombinant full-length human PAR1Balpha assessed as residual activity at 10 uM using KKKVSRSGLYRSPSMPENLNRPR as substrate measured after 40 mins in presence of [gamma33P]ATP by scintillation counting based radiometry assay relative to control
Sequence of Serine/threonine-protein kinase MARK2 (Homo sapiens) (Q7KZI7 whole entry): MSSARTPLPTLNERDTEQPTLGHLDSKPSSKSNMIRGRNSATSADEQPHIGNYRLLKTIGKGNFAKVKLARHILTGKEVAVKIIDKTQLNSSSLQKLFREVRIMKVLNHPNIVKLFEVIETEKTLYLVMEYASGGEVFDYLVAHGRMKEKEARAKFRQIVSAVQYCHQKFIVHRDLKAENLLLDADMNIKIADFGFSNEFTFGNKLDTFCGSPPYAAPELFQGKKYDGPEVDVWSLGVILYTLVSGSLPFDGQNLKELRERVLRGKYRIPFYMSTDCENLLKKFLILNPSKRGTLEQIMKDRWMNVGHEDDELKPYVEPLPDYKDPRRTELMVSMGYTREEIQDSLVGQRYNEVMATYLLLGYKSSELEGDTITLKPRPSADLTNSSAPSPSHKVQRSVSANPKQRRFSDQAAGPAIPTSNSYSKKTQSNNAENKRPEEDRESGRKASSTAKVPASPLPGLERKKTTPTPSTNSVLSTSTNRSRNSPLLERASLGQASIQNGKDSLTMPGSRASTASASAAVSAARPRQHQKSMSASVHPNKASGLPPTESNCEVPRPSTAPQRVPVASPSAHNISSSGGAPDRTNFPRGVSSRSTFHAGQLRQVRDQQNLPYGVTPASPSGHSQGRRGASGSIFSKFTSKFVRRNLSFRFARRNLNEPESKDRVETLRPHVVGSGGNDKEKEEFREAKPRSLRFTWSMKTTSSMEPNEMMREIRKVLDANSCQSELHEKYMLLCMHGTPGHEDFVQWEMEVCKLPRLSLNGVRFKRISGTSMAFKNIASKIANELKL

[11] = target: Citron Rho-interacting kinase (Homo sapiens) (UniProt O14578); test: Inhibition of recombinant human CRIK assessed as residual activity at 10 uM KKLRRTLSVA as substrate incubated 120 mins in presence of [gamma-33ATP] by scintillation counting based radiometry assay relative to control
[12] = target: Serine/threonine-protein kinase Sgk3 (Homo sapiens) (UniProt Q96BR1); test: Inhibition of recombinant human SGK3 (119 to end residues) assessed as residual activity at 10 uM using GRPRTSSFAEGKK as substrate incubated for 40 mins in presence of [gamma33P]ATP by scintillation counting based radiometry assay relative to control
[13] = target: Hepatocyte growth factor receptor (Homo sapiens) (UniProt P08581); test: Inhibition of recombinant human MET A1209G/V1290L mutant (974 to end residues) assessed as residual activity at 10 uM using KKKGQEEEYVFIE as substrate incubated for 40 mins in presence of [gamma-33ATP by scintillation counting based radiometry assay relative to control
[14] = target: Receptor-interacting serine/threonine-protein kinase 1 (Homo sapiens) (UniProt Q13546); test: Inhibition of recombinant human RIPK1 (8 to 322 residues) assessed as residual activity at 10 uM using myelin basic protein as substrate incubated for 40 mins in presence of [gamma33P]ATP by scintillation counting based radiometry assay relative to control
Sequence of Receptor-interacting serine/threonine-protein kinase 1 (Homo sapiens) (Q13546 whole entry, the tested form may be a part): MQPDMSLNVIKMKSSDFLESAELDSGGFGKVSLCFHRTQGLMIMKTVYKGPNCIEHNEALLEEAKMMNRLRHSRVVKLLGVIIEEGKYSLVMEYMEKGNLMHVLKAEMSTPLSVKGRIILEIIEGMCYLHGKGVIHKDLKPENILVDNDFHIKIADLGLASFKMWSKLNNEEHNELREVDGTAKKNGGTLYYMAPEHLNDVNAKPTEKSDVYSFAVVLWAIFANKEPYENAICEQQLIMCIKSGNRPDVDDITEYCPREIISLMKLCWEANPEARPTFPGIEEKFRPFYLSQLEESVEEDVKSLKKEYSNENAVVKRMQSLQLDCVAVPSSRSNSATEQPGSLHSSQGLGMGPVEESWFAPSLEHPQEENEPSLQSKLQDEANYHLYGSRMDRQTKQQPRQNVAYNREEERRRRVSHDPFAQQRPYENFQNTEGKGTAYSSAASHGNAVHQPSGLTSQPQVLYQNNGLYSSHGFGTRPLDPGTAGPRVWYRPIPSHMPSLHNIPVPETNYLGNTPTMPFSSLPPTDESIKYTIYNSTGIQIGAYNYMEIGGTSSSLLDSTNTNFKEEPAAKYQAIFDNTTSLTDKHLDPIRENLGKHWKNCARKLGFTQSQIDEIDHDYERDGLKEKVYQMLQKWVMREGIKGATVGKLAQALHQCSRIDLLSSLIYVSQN

[15] = target: PAS domain-containing serine/threonine-protein kinase (Homo sapiens) (UniProt Q96RG2); test: Inhibition of recombinant human PASK (995 to end residues) assessed as residual activity at 10 uM using KKLNRTLSFAEPG as substrate measured after 40 mins in presence of [gamma33P]ATP by scintillation counting based radiometry assay relative to control
[16] = target: Serine/threonine-protein kinase LATS2 (Homo sapiens, UniProt Q9NRM7); test: Binding affinity to wild-type human partial length LATS2 (Q641 to V1088 residues) expressed in mammalian expression system assessed as dissociation constant by Kinomescan method
Sequence of Serine/threonine-protein kinase LATS2 (Q9NRM7 whole entry, the tested form may be a part): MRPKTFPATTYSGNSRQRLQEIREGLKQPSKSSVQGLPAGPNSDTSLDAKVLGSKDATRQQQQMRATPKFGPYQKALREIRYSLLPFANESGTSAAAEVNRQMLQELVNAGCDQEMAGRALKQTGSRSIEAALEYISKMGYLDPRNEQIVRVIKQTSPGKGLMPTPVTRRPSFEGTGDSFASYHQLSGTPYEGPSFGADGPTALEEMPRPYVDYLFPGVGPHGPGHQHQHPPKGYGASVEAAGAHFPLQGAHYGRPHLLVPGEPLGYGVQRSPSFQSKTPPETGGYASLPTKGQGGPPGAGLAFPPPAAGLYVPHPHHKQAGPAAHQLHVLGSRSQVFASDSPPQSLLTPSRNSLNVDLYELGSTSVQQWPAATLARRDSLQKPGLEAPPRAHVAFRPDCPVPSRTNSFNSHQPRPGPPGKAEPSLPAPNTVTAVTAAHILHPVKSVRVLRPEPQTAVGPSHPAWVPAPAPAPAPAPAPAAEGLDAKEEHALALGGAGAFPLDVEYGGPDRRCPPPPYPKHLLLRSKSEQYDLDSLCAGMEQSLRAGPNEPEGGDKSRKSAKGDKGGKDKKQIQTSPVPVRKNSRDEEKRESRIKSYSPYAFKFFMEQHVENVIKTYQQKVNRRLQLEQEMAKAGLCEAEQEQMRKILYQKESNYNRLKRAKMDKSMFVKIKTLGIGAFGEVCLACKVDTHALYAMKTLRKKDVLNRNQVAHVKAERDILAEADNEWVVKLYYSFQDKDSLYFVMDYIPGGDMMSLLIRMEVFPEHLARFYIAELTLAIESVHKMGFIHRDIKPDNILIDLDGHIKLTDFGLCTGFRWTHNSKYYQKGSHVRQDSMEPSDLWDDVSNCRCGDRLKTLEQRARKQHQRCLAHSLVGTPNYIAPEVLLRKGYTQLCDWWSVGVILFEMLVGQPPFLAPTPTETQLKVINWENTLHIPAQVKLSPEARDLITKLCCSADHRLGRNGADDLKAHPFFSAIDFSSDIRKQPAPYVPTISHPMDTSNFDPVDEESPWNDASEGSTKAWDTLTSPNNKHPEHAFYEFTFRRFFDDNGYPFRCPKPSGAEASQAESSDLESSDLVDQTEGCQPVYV
Method in brief: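 KINOMEscan competition binding assay. Kinase bound at each concentration of test compound was quantified by qPCR and plotted against log10 compound concentration to derive Kd.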

[17] = target: Phosphorylase b kinase gamma catalytic chain, skeletal muscle/heart isoform (Homo sapiens) (UniProt Q16816); test: Inhibition of recombinant full-length human PhKgamma1 assessed as residual activity at 10 uM using KKLNRTLSFAEPG as substrate incubated for 40 mins in presence of [gamma33P]ATP by scintillation counting based radiometry assay relative to control
Sequence of Phosphorylase b kinase gamma catalytic chain, skeletal muscle/heart isoform (Homo sapiens) (Q16816 whole entry, looked up, the tested form may be a part, canonical isoform): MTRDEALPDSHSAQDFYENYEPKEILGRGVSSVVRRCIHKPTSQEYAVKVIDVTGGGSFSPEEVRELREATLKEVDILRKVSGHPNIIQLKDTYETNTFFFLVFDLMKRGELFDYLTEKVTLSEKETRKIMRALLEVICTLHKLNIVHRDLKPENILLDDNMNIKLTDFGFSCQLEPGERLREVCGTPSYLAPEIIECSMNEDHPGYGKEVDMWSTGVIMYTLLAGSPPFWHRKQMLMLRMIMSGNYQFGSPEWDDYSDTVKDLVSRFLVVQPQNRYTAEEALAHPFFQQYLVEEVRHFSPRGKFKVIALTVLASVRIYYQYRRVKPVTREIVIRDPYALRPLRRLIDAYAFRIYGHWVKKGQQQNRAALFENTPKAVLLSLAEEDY

[18] = target: Casein kinase I isoform delta (Homo sapiens) (UniProt P48730); test: Inhibition of recombinant human CK1delta (1 to 294 residues) assessed as residual activity at 10 uM using KRRRALS(p)VASLPGL as substrate incubated for 40 mins in presence of [gamma-33ATP] by scintillation counting based radiometry assay relative to control
[19] = target: Serine/threonine-protein kinase VRK1 (Homo sapiens) (UniProt Q99986); test: Inhibition of recombinant human VRK1 assessed as residual activity at 10 uM in presence of [gamma33P]ATP by scintillation counting based radiometry assay relative to control
Sequence of Serine/threonine-protein kinase VRK1 (Homo sapiens) (Q99986 whole entry): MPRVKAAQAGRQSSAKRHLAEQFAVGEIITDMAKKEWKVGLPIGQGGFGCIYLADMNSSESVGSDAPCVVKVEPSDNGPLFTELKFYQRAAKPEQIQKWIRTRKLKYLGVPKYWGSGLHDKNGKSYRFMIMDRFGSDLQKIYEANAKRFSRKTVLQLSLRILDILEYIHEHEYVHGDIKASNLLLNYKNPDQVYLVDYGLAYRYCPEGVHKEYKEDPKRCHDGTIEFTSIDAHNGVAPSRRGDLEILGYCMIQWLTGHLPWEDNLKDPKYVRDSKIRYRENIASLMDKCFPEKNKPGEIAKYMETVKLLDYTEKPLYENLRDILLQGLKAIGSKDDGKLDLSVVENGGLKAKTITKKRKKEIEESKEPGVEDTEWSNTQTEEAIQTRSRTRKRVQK

## C[C@@H](c1ccccc1)n1nnc2cnc3ccc(-c4cnc5[nH]ccc5c4)cc3c21
[1]
  Activity: 41%
[2]
  Activity: 74%
[3]
  Activity: 7%
[4]
  Activity: 89%
[5]
  Activity: 26%
[6]
  Activity: 9%
A549
  inhibition: Dose-dependent effect
[7]
  Activity: 1%
[8]
  Activity: 6%
[9]
  Activity: 87%
[10]
  Activity: 85%
[11]
  Activity: 80%
[12]
  Activity: 80%
[13]
  Activity: 62%
[14]
  Activity: 98%
[15]
  Activity: 30%
[16]
  Kd: > 10 µM
[17]
  Activity: 70%
[18]
  Activity: 23%
[19]
  Activity: 96%
